Square brackets hold non-standard residues; d marks the D form. Ends that are not written are not given here. Peptide text beside a SMILES is read from it. * marks the point of attachment. Biotin = O=C1N[C@H]2[C@H](CS[C@H]2CCCCC(=O)*)N1; pS = N[C@@H](COP(=O)(O)O)C(=O)O
Assays:
HEK293 cells = assay: 53BP1 retention at sites of DNA damage; type: cell-based; conditions: HEK293, 10 Gy IR, 45 min recovery
FLAG-hPTIP = assay: Co-immunoprecipitation of mutant HA-53BP1 with FLAG-hPTIP after IR; type: cell-based, human; conditions: HEK293, IR 0 or 20 Gy, anti-FLAG immunoprecipitates
How it was run: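 HEK293 cells in DMEM with 10% FBS and penicillin/streptomycin at 37°C, 5% CO2. Cells co-transfected by calcium phosphate with FLAG-hPTIP and full-length HA-53BP1 carrying Ser/Thr→Ala mutations at ATM S/T-Q motifs. Cells irradiated at 0 or 20 Gy and lysed. Anti-FLAG immunoprecipitates run on SDS–PAGE and western blotted to detect co-precipitated 53BP1.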

[1] = test system: 53BP1 Ser25 phosphorylation in HEK293 cells; assay: IR-induced phosphorylation of 53BP1 Ser25 in HEK293 cells; type: cell-based; conditions: 10 μM inhibitor pre-incubated 1 h, IR 10 Gy, western blot
[2] = biological target: hPTIP BRCT domain pair C2 (Homo sapiens, UniProt Q6ZW49); assay: BiaCore binding to hPTIP BRCT pair C2 alone
[3] = biological target: hPTIP-BRCT pair C1 + C2 W676A (Homo sapiens, UniProt Q6ZW49, W676A); assay: BiaCore binding to hPTIP BRCT pair C1 + C2 W676A
[4] = biological target: hPTIP-BRCT pair C1 + C2 W929A (Homo sapiens, UniProt Q6ZW49, W929A); assay: BiaCore binding to hPTIP BRCT pair C1 + C2 W929A
[5] = biological target: 53BP1 peptide Non(P), biotin-… (human); assay: SPR
[6] = biological target: 53BP1 peptide Ser25(P), biotin-…p… (human); assay: SPR
[7] = biological target: S-Q-V-F (P) peptide, biotin-GAAYDI-pSQ-VFPFAKKK
U2OS cells = assay: hPTIP nuclear focus formation after IR in U2OS cells; type: cell-based; conditions: 15 Gy IR, 45 min recovery
How it was run: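 U2OS cells on glass coverslips transiently transfected with wild-type or point-mutant FLAG-hPTIP. Irradiated 0 or 15 Gy, recovered 45 min at 37°C, then fixed, permeabilised and blocked. Anti-FLAG or anti-53BP1 (1 µg/ml) 60 min at room temperature, then Alexa488/594 secondaries (2 µg/ml) 60 min. Fluorescence microscopy; anti-FLAG foci counted in ~200 transfected cells; mean ± SD.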

[8] = test system: BRCA1 Ser1524 phosphorylation in HEK293 cells; assay: IR-induced phosphorylation of BRCA1 at Ser1524; type: cell-based; conditions: HEK293, IR 3 Gy, siRNA depletion or rescue, western blot
full-length HA-53BP1 = assay: Co-immunoprecipitation of mutant FLAG-hPTIP with HA-53BP1 after IR; type: cell-based, human; conditions: HEK293, IR 0 or 20 Gy, anti-FLAG immunoprecipitates
53BP1 [9] = assay: GST-hPTIP BRCT retrieval of 53BP1 from extracts of irradiated HEK 293 cells; type: binding, human; conditions: GST fusion on glutathione-sepharose, HEK 293 extract, 10 Gy IR, western blot
[10] = test system: Chk2 Thr68 phosphorylation in HEK293 cells; assay: IR-induced phosphorylation of Chk2 at Thr68; type: cell-based; conditions: HEK293, IR 3 Gy, siRNA depletion or rescue, western blot
53BP1 [11] = conditions: previous report; ref [4]; cited from earlier work
[12] = biological target: GST-hPTIP (590–1069) W929A (human, UniProt Q6ZW49 590-1069, W929A); assay: SPR
[13] = biological target: GST-hPTIP (590–1069) W676A (human, UniProt Q6ZW49 590-1069, W676A); assay: SPR
GST-hPTIP (590–1069) W676A, sequence (Q6ZW49 590-1069 W676A): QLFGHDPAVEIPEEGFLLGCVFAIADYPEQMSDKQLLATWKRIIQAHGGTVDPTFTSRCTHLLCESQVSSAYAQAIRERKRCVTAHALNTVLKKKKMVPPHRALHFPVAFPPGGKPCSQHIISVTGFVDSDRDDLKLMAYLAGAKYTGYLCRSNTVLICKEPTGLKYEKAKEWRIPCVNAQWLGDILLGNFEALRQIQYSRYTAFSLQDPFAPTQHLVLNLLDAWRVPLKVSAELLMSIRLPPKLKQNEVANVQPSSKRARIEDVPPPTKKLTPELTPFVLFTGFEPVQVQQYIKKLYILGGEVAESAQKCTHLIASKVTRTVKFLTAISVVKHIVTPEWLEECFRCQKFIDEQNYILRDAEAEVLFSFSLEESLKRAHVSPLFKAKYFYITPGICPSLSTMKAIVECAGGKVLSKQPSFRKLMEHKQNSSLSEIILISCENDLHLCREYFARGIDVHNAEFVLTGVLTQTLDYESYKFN

53BP1 peptide Ser25(P), biotin-…p… (human), sequence (Q12888 16-35): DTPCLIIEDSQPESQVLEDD
hPTIP-BRCT pair C1 + C2 W929A, sequence (Q6ZW49 590-1069 W929A): as the sequence (Q6ZW49 590-1069 W676A) above, with A87W, W340A counted along it
hPTIP-BRCT pair C1 + C2 W676A, sequence (Q6ZW49 590-1069 W676A): as the sequence (Q6ZW49 590-1069 W676A) above

With 53BP1 Ser25Ala mutant the “retention at sites of DNA damage” value (HEK293 cells) was “indistinguishable from the wild-type protein” and the “IR-induced interaction of 53BP1 with hPTIP” value (FLAG-hPTIP) was “abolished”.

For `O=c1cc(-c2cccc3c2Sc2ccccc2S3)oc(N2CCOCC2)c1` [KU55933], the “IR-induced phosphorylation of 53BP1 Ser25” value [1] was “not in cells pre-incubated with the ATM-specific inhibitor KU55933”.

With `O=c1cc(N2CCOCC2)oc2c(-c3cccc4c3sc3ccccc34)cccc12` [NU7441] the “IR-induced phosphorylation of 53BP1 Ser25” value [1] was “did not affect IR-induced phosphorylation of 53BP1 Ser25”.

In the case of `CC[C@H](C)[C@H](NC(=O)[C@H](CC(=O)O)NC(=O)[C@H](Cc1ccc(O)cc1)NC(=O)[C@H](C)NC(=O)[C@H](C)NC(=O)CNC(=O)CCCC[C@@H]1SC[C@@H]2NC(=O)N[C@@H]21)C(=O)N[C@@H](COP(=O)(O)O)C(=O)N[C@@H](CCC(N)=O)C(=O)N[C@H](C(=O)N[C@@H](Cc1ccccc1)C(=O)N1CCC[C@H]1C(=O)N[C@@H](Cc1ccccc1)C(=O)N[C@@H](C)C(=O)N[C@@H](CCCCN)C(=O)N[C@@H](CCCCN)C(=O)N[C@@H](CCCCN)C(=O)O)C(C)C` [S-Q-V-F peptide] (Biotin-GAAYDI[pS]QVFPFAKKK-OH), the Kd [2] is reported as ~0.273 µM.

For `CC[C@H](C)[C@H](NC(=O)[C@H](CC(C)C)NC(=O)[C@H](CS)NC(=O)[C@@H]1CCCN1C(=O)[C@@H](NC(=O)[C@H](CC(=O)O)NC(=O)CCCC[C@@H]1SC[C@@H]2NC(=O)N[C@@H]21)[C@@H](C)O)C(=O)N[C@H](C(=O)N[C@@H](CCC(=O)O)C(=O)N[C@@H](CC(=O)O)C(=O)N[C@@H](COP(=O)(O)O)C(=O)N[C@@H](CCC(N)=O)C(=O)N1CCC[C@H]1C(=O)N[C@@H](CCC(=O)O)C(=O)N[C@@H](CO)C(=O)N[C@@H](CCC(N)=O)C(=O)N[C@H](C(=O)N[C@@H](CC(C)C)C(=O)N[C@@H](CCC(=O)O)C(=O)N[C@@H](CC(=O)O)C(=O)N[C@@H](CC(=O)O)C(=O)O)C(C)C)[C@@H](C)CC` [Ser25(P)] (Biotin-DTPCLIIED[pS]QPESQVLEDD-OH), the Kd [3] was > 1000 µM and the Kd [4] was > 1000 µM.

In the case of “GST-hPTIP (590–1069) (BRCT pairs C1 + C2) (from UniProt Q6ZW49 590-1069) (domain or fragment)”, the Kd [5] is reported as > 1000 µM and the Kd [6] is reported as 0.526 µM.

Molecule “GST-hPTIP (862–1069) (BRCT pair C2) (from UniProt Q6ZW49 862-1069) (domain or fragment)” has a Kd [7] of 0.273 µM.

With R910Q the “nuclear focus formation after IR” value (U2OS cells) was “little effect on the ability of hPTIP to form foci after IR”, the “phosphorylation of BRCA1 at Ser1524” value [8] was “could not” and the “binding of hPTIP to 53BP1 in IR-treated cells” value (“binding of hPTIP to 53BP1” for short) (full-length HA-53BP1) was “abolished”.

For W676A, the “nuclear focus formation after IR” value (U2OS cells) was “prevented focus formation”, the “number of nuclear foci per cell, after IR” value (U2OS cells; ∼200 transfected cells, almost all cells) was < 10 foci and the “retrieval of 53BP1 from cell extracts” value (53BP1 [9]) was “prevented”. For the same molecule, the “binding of hPTIP to 53BP1” value (full-length HA-53BP1) was “abolished”.

In the case of W929A, the “nuclear focus formation after IR” value (U2OS cells) is reported as “prevented focus formation” and the “binding of hPTIP to 53BP1” value (full-length HA-53BP1) is reported as “abolished”.

For “mutation of Ser29: 53BP1 with Ser29 singly mutated”, the “IR-induced interaction of 53BP1 with hPTIP” value (FLAG-hPTIP) was “no effect”.

In the case of “wild-type 53BP1: HA-53BP1 carrying a silent mutation, refractory to silencing by siRNA”, the “phosphorylation of Chk2 at Thr68” value [10] is reported as “could rescue”.

B1: hPTIP BRCT pair C2: bacterially expressed GST-hPTIP (862–1069) (protein, UniProt Q6ZW49 862-1069, looked up, fragment)
chain: TPELTPFVLFTGFEPVQVQQYIKKLYILGGEVAESAQKCTHLIASKVTRTVKFLTAISVVKHIVTPEWLEECFRCQKFIDEQNYILRDAEAEVLFSFSLEESLKRAHVSPLFKAKYFYITPGICPSLSTMKAIVECAGGKVLSKQPSFRKLMEHKQNSSLSEIILISCENDLHLCREYFARGIDVHNAEFVLTGVLTQTLDYESYKFN
modifications: GST tag
In the case of B1, the “retrieval of phosphorylated 53BP1 from extracts of irradiated cells” value (53BP1 [11]) is given as “could retrieve phosphorylated 53BP1 from extracts of irradiated cells”.

In the case of Biotin-DTPCLIIED[pS]QPESQVLEDD [53BP1 peptide Ser25(P), biotin-DTPCLIIEDpSQPESQVLEDD], the Kd [12] is reported as > 1000 µM and the Kd [13] is reported as > 1000 µM.

From paper PMC2018624 (Nucleic Acids Research, 2007)
